Experimental data gathered from unrelated publications.
Compare with care: the assays were run in different laboratories.
MAL12: Alpha-glucosidase MAL12 (MAL12, Saccharomyces cerevisiae S288c, UniProt P53341)
FABP1: Fatty acid-binding protein, liver (FABP1, Homo sapiens, UniProt P07148)
SQLE: Squalene monooxygenase (SQLE, Homo sapiens, UniProt Q14534)

| Compound | target | assay | system | conditions | IC50 |
| --- | --- | --- | --- | --- | --- |
| COc1ccc(Cl)cc1C(=O)NCCc1ccc(S(=O)(=O)NC(=O)NC2CCCCC2)cc1 | Solute carrier family 22 member 6 (SLC22A6, Homo sapiens, UniProt Q4U2R8, F442A) | transporter uptake, inhibitor, fluorescence |  |  | 17.7 µM |
| CC(=O)C1=C(C)n2c(=O)c3ccccc3c(=O)n2C1c1cn(-c2ccccc2)nc1-c1ccc(Br)cc1 (stereo not drawn) | MAL12 | enzyme activity, inhibitor, absorbance |  |  | 18.6 µM |
| Cc1cc2c(cc1C)N[C@H](c1ccccc1)[C@@H](O)C(=O)N2 | Cyclin-dependent kinase 5 (CDK5, Homo sapiens, UniProt Q00535) | enzyme activity, inhibitor, ELISA |  |  | 0.663 µM |
| C[C@H]1CN(C(=O)Nc2ccc(C(F)(F)F)cc2)CCN1c1ccnc(Nc2ccc(O)cc2)n1 | MAL12 | enzyme activity, inhibitor, absorbance |  | pH 6.9 | 3.71 µM |
| Cc1cc(/C=C2\Oc3cc(OCC(C)C)ccc3C2=O)cc(C)c1OC(C)(C)C(=O)O | FABP1 | cell-free assay, inhibitor, fluorescence |  | pH 7.4 | 4.8 µM |
| CC[N+](CC)(CC)Cc1ccccc1.CC[N+](CC)(CC)Cc1ccccc1.[Br][Co-2]([Br])([Br])[Br] | Tyrosine-protein phosphatase non-receptor type 1 (PTPN1, Homo sapiens, UniProt P18031) | enzyme activity, inhibitor |  |  | 10.9 µM |
| Cc1ccc(NC(=O)N2CCN(c3ccnc(Nc4ccc(Cl)cc4)n3)[C@H](C)C2)cc1 | MAL12 | enzyme activity, inhibitor, absorbance |  | pH 6.9 | 7.78 µM |
| COc1ccc2c(c1)O/C(=C\c1cc(C)c(OC(C)(C)C(=O)O)c(C)c1)C2=O | FABP1 | cell-free assay, inhibitor, fluorescence |  | pH 7.4 | 9 µM |
| CC(=O)C1=C(C)n2c(=O)c3ccccc3c(=O)n2C1c1cn(-c2ccccc2)nc1-c1ccccc1 (stereo not drawn) | MAL12 | enzyme activity, inhibitor, absorbance |  |  | 15.4 µM |
| C[C@H]1CN(C(=O)Nc2ccc(C(F)(F)F)cc2)CCN1c1ccnc(Nc2ccccc2Cl)n1 | MAL12 | enzyme activity, inhibitor, absorbance |  | pH 6.9 | 4.21 µM |
| CC(C)NC(=O)COc1cccc(-c2nc(Nc3ccc4[nH]ncc4c3)c3ccccc3n2)c1 | Solute carrier family 22 member 6 (SLC22A6, Homo sapiens, UniProt Q4U2R8) | transporter uptake, inhibitor, radiometric | HEK293 |  | > 1 µM |
| Nc1ccn(C[C@@H](CO)OCP(=O)(O)O)c(=O)n1 | Solute carrier family 22 member 6 (SLC22A6, Homo sapiens, UniProt Q4U2R8, F438Y) | transporter uptake, inhibitor, fluorescence |  |  | 1400 µM |
| N=C(N)c1ccc2cc(OC(=O)c3ccc(N=C(N)N)cc3)ccc2c1 | Coagulation factor IX (F9, Homo sapiens, UniProt P00740) | enzyme activity, inhibitor |  |  | 0.086 µM |
| C[C@H]1CN(C(=O)Nc2ccc(C(F)(F)F)cc2)CCN1c1ccnc(Nc2cccc(Cl)c2)n1 | MAL12 | enzyme activity, inhibitor, absorbance |  | pH 6.9 | 3.45 µM |
| COc1cc(C2Oc3cc([C@H]4Oc5cc(O)cc(O)c5C(=O)[C@@H]4O)ccc3OC2CO)ccc1O (stereo partly drawn) | SQLE | enzyme activity, inhibitor, radiometric |  |  | 1.88 µM |
| CCCCOc1ccc2c(c1)O/C(=C\c1cc(C)c(OC(C)(C)C(=O)O)c(C)c1)C2=O | FABP1 | cell-free assay, inhibitor, fluorescence |  | pH 7.4 | 5.3 µM |
| NS(=O)(=O)c1ccc(-n2nc(C(=O)NN=Cc3ccccc3O)cc2-c2ccccc2)cc1 | Focal adhesion kinase 1 (PTK2, Homo sapiens, UniProt Q05397) | enzyme activity, inhibitor, ELISA |  |  | 15.9 µM |
| CCCOc1ccc2c(c1)O/C(=C\c1ccc(OC(C)(C)C(=O)O)c(Cl)c1)C2=O | FABP1 | cell-free assay, inhibitor, fluorescence |  | pH 7.4 | 7.7 µM |
| CC(=O)c1ccc2c(c1)N(CCCN1CCC(CCO)CC1)c1ccccc1S2 | SQLE | enzyme activity, inhibitor, absorbance |  | pH 7.4, with preincubation | 1.44 µM |
| O=c1cc(-c2ccccc2)oc2cc(O)cc(O)c12 | SQLE | enzyme activity, inhibitor, radiometric |  |  | 4.47 µM |
| C[C@H]1CN(C(=O)Nc2ccc(C(F)(F)F)cc2)CCN1c1ccnc(Nc2ccc(Cl)cc2Cl)n1 | MAL12 | enzyme activity, inhibitor, absorbance |  | pH 6.9 | 12 µM |
| CCCOc1ccc2c(c1)O/C(=C\c1ccc(OC(C)C(=O)O)cc1)C2=O (stereo not drawn) | FABP1 | cell-free assay, inhibitor, fluorescence |  | pH 7.4 | 10.4 µM |
| COc1ccc(NC(=O)N2CCN(c3ccnc(Nc4ccc(Cl)cc4)n3)[C@@H](C)C2)cc1 | MAL12 | enzyme activity, inhibitor, absorbance |  | pH 6.9 | 7.43 µM |
| O=C(O)[C@H]1O[C@@H](Oc2cc3oc(-c4ccccc4)cc(=O)c3c(O)c2O)[C@H](O)[C@@H](O)[C@@H]1O | SQLE | enzyme activity, inhibitor, radiometric |  |  | 2.5 µM |
| NC/C(=C\F)COc1cccc(Cn2c(=S)[nH]c(=O)c3[nH]cnc32)c1 | Amine oxidase [flavin-containing] A (MAOA, Homo sapiens, UniProt P21397) | enzyme activity, inhibitor |  |  | > 30 µM |
| N#Cc1ccc2c(c1)N(CCCN1CCC(O)CC1)c1ccccc1S2 | SQLE | enzyme activity, inhibitor, absorbance |  | pH 7.4, with preincubation | 1.55 µM |
| CCCOc1ccc2c(c1)O/C(=C\c1cc(C)c(OC(C)(C)C(=O)O)c(C)c1)C2=O | FABP1 | cell-free assay, inhibitor, fluorescence |  | pH 7.4 | 4.8 µM |
| O=C1COc2ccc(NS(=O)(=O)c3cccc(Cl)c3)cc2CN1C1CCCc2ccccc21 (stereo not drawn) | Replicase polyprotein 1ab, papain-like protease (rep, Severe acute respiratory syndrome coronavirus 2, UniProt P0DTD1) | enzyme activity, inhibitor, fluorescence |  |  | 6 µM |
| CC1CN(C(=O)Nc2ccc(Cl)c(Cl)c2)CCN1c1ccnc(Nc2ccc(Cl)cc2)n1 (stereo not drawn) | MAL12 | enzyme activity, inhibitor, absorbance |  | pH 6.9 | 2.41 µM |
| CN1CCC(CNc2ccc3ncc(-c4cccc(OC(F)(F)F)c4)n3n2)CC1 | Alpha-1A adrenergic receptor (ADRA1A, Homo sapiens, UniProt P35348) | calcium signal, antagonist |  |  | 4.81 µM |
